In brackets after ≈: the same amount, converted by molar mass. Activity calls are given as the source filed them. No cut-off for these calls is given here.

One may read the MIC as the lowest concentration found to suppress growth. Low values mean inhibition by little substance, high ones a need for much substance. In general, inhibition refers to how much of the control response was suppressed. Low values mean little suppression, high ones strong suppression. As a reminder, the ED50 is the dose that gives a 50% effect, or the effect in half of the subjects. The Kd is the free concentration of one partner at which half of the binding sites on the other are occupied at equilibrium, for simple one-to-one binding.

The subject of assay [1] is Enterococcus faecium. The assay can be described thus: Antibacterial activity against Enterococcus faecium 7130724 by broth microdilution method. Format: functional. A general note: Dilution methods test growth across graded concentrations, often in twofold steps.
For assay [2], the system named is Enterococcus faecalis. The assay can be described thus: Antibacterial activity against Enterococcus faecalis ATCC 29212 by broth microdilution method. Format: functional. Put shortly: (§1)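 Broth microdilution MICs were run per CLSI M07-A8 (2009). The strain panel included C. difficile ATCC 43255, E. faecalis ATCC 29212 and S. pyogenes ATCC BAA-595.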
The test system of assay [3] is Staphylococcus aureus. In words: Antibacterial activity against Staphylococcus aureus A4.018 by broth microdilution method. Format: functional.
In assay [4] the test system is Streptococcus pyogenes. In words: Antibacterial activity against Streptococcus pyogenes ATCC BAA-595 by broth microdilution method. The class given is functional. Put shortly: as §1
A short description of assay [5]: Antibacterial activity against Clostridium difficile ATCC 43255 by broth microdilution method. Format: functional. To be noted: Clostridioides difficile. Put shortly:
as §1

The test system of assay [6] is Escherichia coli. The assay can be described thus: Inhibition of protein synthesis in Escherichia coli S30 extract at 2 uM after 75 mins by luciferase based luminescence assay relative to GE2270A. Format: functional.
Assay [7] concerns Staphylococcus aureus. In words: Antibacterial activity against Staphylococcus aureus ATCC 49951 infected in CD1 mouse assessed as mouse survival up to 5 days. Format: functional. To be noted: ATCC 49951, 120 h. Summed up: (§2)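 Female CD1 mice (21–25 g) were infected ip with 1 × 10^8 CFU/mouse, 10–100× the minimal lethal dose. E. faecalis NB04025 was given in 50% rat fecal extract and S. aureus ATCC 49951 in 0.9% NaCl. Compound was given by iv tail-vein bolus at 1 and 5 h post-inoculation, at several dose levels (6 mice/group). ED50 with 95% CI was derived by probit analysis of day-5 survival.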

In assay [8] the test system is Enterococcus faecalis. In words: Antibacterial activity against Enterococcus faecalis NB04025 infected in CD1 mouse assessed as mouse survival up to 5 days. Format: functional. Conditions: NB04025, 120 h. Summed up: as §2
A short description of assay [9]: Binding affinity to Escherichia coli GDPNP-labelled EF-Tu by surface plasmon resonance analysis. (In SPR one partner is held on a chip, and binding of the other changes the refractive index at the surface.)
A short description of assay [10]: Antibacterial activity against Clostridium difficile ATCC 43255 infected in golden syrian hamster assessed as survival rate at 20 mg/kg, po qd administered days 1 to 5 measured on days 6 to 21. The class given is functional. To be noted: Clostridioides difficile. Summed up: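 Golden Syrian hamsters got clindamycin 10 mg/kg sc on day −1. On day 0 they were gavaged with ~7.5 × 10^6 CFU C. difficile ATCC 43255 (0.75 mL). From 24 h post-infection they were dosed orally once daily for up to 5 days (8/dose), in a NaOH/PEG-400/2.5% Cremophor EL solution diluted in pH 7.4 PBS. Vehicle controls were included, and animals were observed twice daily through day 21.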

The subject of assay [11] is Clostridium difficile ATCC 43255. In words: Antibacterial activity against Clostridium difficile ATCC 43255 infected in golden syrian hamster assessed as decrease in toxin level in cecum after 21 days by ELISA. Format: functional. To be noted: Caecum. Summed up: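 In the clindamycin-pretreated, C. difficile-infected hamster model, oral compound was given once daily on days 1–5. Surviving animals were euthanized at study end (day 21). Cecal homogenates were assayed for C. difficile toxins A and B by Tox A/B II ELISA per kit directions.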
On the technique in general: In an ELISA, binding on a coated surface is turned into a signal by an enzyme label.

With `CNC(=O)C[C@@H]1NC(=O)c2csc(n2)-c2ccc(-c3nc(N(CCCCCCC(=O)O)C(=O)O[C@H]4CC[C@H](C(=O)O)CC4)cs3)nc2-c2csc(n2)-c2csc(n2)[C@H]([C@@H](O)c2ccccc2)NC(=O)CNC(=O)c2nc(sc2COC)[C@H](C(C)C)NC(=O)c2nc1sc2C`, the MIC is 0.125 µg/mL (≈ 0.0896 µM) in assay [1]; under 0.06 µg/mL in assay [2]; 0.25 µg/mL (≈ 0.179 µM) in assay [3]; 2 µg/mL (≈ 1.43 µM) in assay [4]; 0.06 µg/mL (≈ 0.043 µM) in [5]. This compound had an inhibition at 2 µM in assay [6] of 67%. Besides, the ED50 amounted to 6.6 mg/kg in assay [7] and 1 mg/kg in assay [8].

As to `CNC(=O)C[C@@H]1NC(=O)c2csc(n2)-c2ccc(-c3nc(N(CCCCCC(=O)O)C(=O)O[C@H]4CC[C@H](C(=O)O)CC4)cs3)nc2-c2csc(n2)-c2csc(n2)[C@H]([C@@H](O)c2ccccc2)NC(=O)CNC(=O)c2nc(sc2COC)[C@H](C(C)C)NC(=O)c2nc1sc2C`, the minimal inhibitory concentration (MIC) in assay [1] is under 0.06 µg/mL; in assay [2], under 0.06 µg/mL; in assay [3], 0.125 µg/mL (≈ 0.0905 µM); in [4], 1 µg/mL (≈ 0.724 µM); in [5], 0.06 µg/mL (≈ 0.0435 µM). In assay [6], this compound came in with an inhibition at 2 µM of 67%. Further, the affinity in assay [9], expressed as Kd, was 6 nM. The ED50 came out at 9.6 mg/kg in assay [7] and 0.8 mg/kg in [8].

On to `CNC(=O)C[C@@H]1NC(=O)c2csc(n2)-c2ccc(-c3nc(N(CCCC(=O)O)C(=O)O[C@H]4CC[C@H](C(=O)O)CC4)cs3)nc2-c2csc(n2)-c2csc(n2)[C@H]([C@@H](O)c2ccccc2)NC(=O)CNC(=O)c2nc(sc2COC)[C@H](C(C)C)NC(=O)c2nc1sc2C`, for which the MIC in assay [1] was 0.06 µg/mL (≈ 0.0444 µM); in assay [2] it was under 0.06 µg/mL; in [3] it was 0.25 µg/mL (≈ 0.185 µM); in assay [4], 1 µg/mL (≈ 0.739 µM); in [5], 0.06 µg/mL (≈ 0.0444 µM). Also, at 2 µM the inhibition in assay [6] was 67%. Further, the ED50 worked out at 2.6 mg/kg in [7] and 2.2 mg/kg in [8].

As for `CN[C@H](CC(C)C)C(=O)N[C@H]1C(=O)N[C@@H](CC(N)=O)C(=O)N[C@H]2C(=O)N[C@H]3C(=O)N[C@H](C(=O)N[C@H](C(=O)O)c4cc(O)cc(O)c4-c4cc3ccc4O)[C@H](O)c3ccc(c(Cl)c3)Oc3cc2cc(c3O[C@@H]2O[C@H](CO)[C@@H](O)[C@H](O)[C@H]2O[C@H]2C[C@](C)(N)[C@H](O)[C@H](C)O2)Oc2ccc(cc2Cl)[C@H]1O` [VANCOMYCIN], the survival at 20 mg/kg in [10] stood at 25%. The outcome in assay [11] was Active.

For `CNC(=O)C[C@@H]1NC(=O)c2csc(n2)-c2ccc(-c3nc(N(CCCCC(=O)O)C(=O)O[C@@H]4CC[C@@H](C(=O)O)C[C@H]4CCCCC(=O)O)cs3)nc2-c2csc(n2)-c2csc(n2)[C@H]([C@@H](O)c2ccccc2)NC(=O)CNC(=O)c2nc(sc2COC)[C@H](C(C)C)NC(=O)c2nc1sc2C`, the MIC in [1] was 4 µg/mL (≈ 2.73 µM); in assay [2], 4 µg/mL (≈ 2.73 µM); in assay [3], 8 µg/mL (≈ 5.45 µM); in [4], 4 µg/mL (≈ 2.73 µM); in assay [5], 0.25 µg/mL (≈ 0.17 µM). For the same compound, in [6], the inhibition at 2 µM worked out at 50%.

Consider `CNC(=O)C[C@@H]1NC(=O)c2csc(n2)-c2ccc(-c3nc(N(CCCCC(=O)O)C(=O)C[C@H]4CC[C@H](C(=O)O)CC4)cs3)nc2-c2csc(n2)-c2csc(n2)[C@H]([C@@H](O)c2ccccc2)NC(=O)CNC(=O)c2nc(sc2COC)[C@H](C(C)C)NC(=O)c2nc1sc2C`, for which the MIC in assay [1] was over 32 µg/mL; in assay [2], 8 µg/mL (≈ 5.86 µM); in [3], 4 µg/mL (≈ 2.93 µM); in assay [4], 32 µg/mL (≈ 23.4 µM); in assay [5] it was 0.25 µg/mL (≈ 0.183 µM). Testing at 2 µM in [6] gave an inhibition of 30%.

In the case of `CNC(=O)C[C@@H]1NC(=O)c2csc(n2)-c2ccc(-c3nc(N(CCCCC(=O)O)C(=O)[C@H]4CC[C@H]4C(=O)O)cs3)nc2-c2csc(n2)-c2csc(n2)[C@H]([C@@H](O)c2ccccc2)NC(=O)CNC(=O)c2nc(sc2COC)[C@H](C(C)C)NC(=O)c2nc1sc2C`, the MIC is 32 µg/mL (≈ 24.2 µM) in [1]; 16 µg/mL (≈ 12.1 µM) in assay [2]; 32 µg/mL (≈ 24.2 µM) in assay [3]; over 32 µg/mL in assay [4]; 4 µg/mL (≈ 3.02 µM) in [5]. Also, the inhibition at 2 µM in assay [6] is 30%.

With `CNC(=O)C[C@@H]1NC(=O)c2csc(n2)-c2ccc(-c3nc(N(CCCCC(=O)O)C(=O)N4CCC(C(=O)O)CC4)cs3)nc2-c2csc(n2)-c2csc(n2)[C@H]([C@@H](O)c2ccccc2)NC(=O)CNC(=O)c2nc(sc2COC)[C@H](C(C)C)NC(=O)c2nc1sc2C`, the MIC in assay [1] was over 32 µg/mL; in assay [2], over 32 µg/mL; in assay [3], over 32 µg/mL; in assay [4], over 32 µg/mL; in assay [5], over 4 µg/mL. This compound gave an inhibition at 2 µM in [6] of 30%.

Turning to `CNC(=O)C[C@@H]1NC(=O)c2csc(n2)-c2ccc(-c3nc(N(CCCCC(=O)O)C(=O)O[C@H]4CC[C@](CCCCC(=O)O)(C(=O)O)CC4)cs3)nc2-c2csc(n2)-c2csc(n2)[C@H]([C@@H](O)c2ccccc2)NC(=O)CNC(=O)c2nc(sc2COC)[C@H](C(C)C)NC(=O)c2nc1sc2C`, the MIC in assay [1] was 1 µg/mL (≈ 0.682 µM); in assay [2] it was 0.5 µg/mL (≈ 0.341 µM); in assay [3], 1 µg/mL (≈ 0.682 µM); in assay [4], 4 µg/mL (≈ 2.73 µM); in [5] it was 0.03 µg/mL (≈ 0.0205 µM). Moreover, in assay [6], at 2 µM the inhibition was 50%.

Consider `CNC(=O)C[C@@H]1NC(=O)c2csc(n2)-c2ccc(-c3nc(N(CC(CC(=O)O)OC)C(=O)O[C@H]4CC[C@H](C(=O)O)CC4)cs3)nc2-c2csc(n2)-c2csc(n2)[C@H]([C@@H](O)c2ccccc2)NC(=O)CNC(=O)c2nc(sc2COC)[C@H](C(C)C)NC(=O)c2nc1sc2C` (stereo partly specified), for which the MIC in assay [1] stood at 1 µg/mL (≈ 0.723 µM); in [2] it was 1 µg/mL (≈ 0.723 µM); in [3], 1 µg/mL (≈ 0.723 µM); in [4] it was 4 µg/mL (≈ 2.89 µM); in assay [5], 0.06 µg/mL (≈ 0.0434 µM). In assay [6], testing at 2 µM gave an inhibition of 67%.

For `CNC(=O)C[C@@H]1NC(=O)c2csc(n2)-c2ccc(-c3nc(N(CCCCC(=O)O)C(=O)[C@H]4CC[C@H](C(=O)O)CC4)cs3)nc2-c2csc(n2)-c2csc(n2)[C@H]([C@@H](O)c2ccccc2)NC(=O)CNC(=O)c2nc(sc2COC)[C@H](C(C)C)NC(=O)c2nc1sc2C`, the MIC in assay [1] was over 32 µg/mL; in assay [2], 32 µg/mL (≈ 23.7 µM); in assay [3], 16 µg/mL (≈ 11.8 µM); in [4], over 32 µg/mL; in assay [5], 2 µg/mL (≈ 1.48 µM). The compound further came in with an inhibition at 2 µM in [6] of 30%.

In the case of `CNC(=O)C[C@@H]1NC(=O)c2csc(n2)-c2ccc(-c3nc(N(C/C=C/C(=O)O)C(=O)O[C@H]4CC[C@H](C(=O)O)CC4)cs3)nc2-c2csc(n2)-c2csc(n2)[C@H]([C@@H](O)c2ccccc2)NC(=O)CNC(=O)c2nc(sc2COC)[C@H](C(C)C)NC(=O)c2nc1sc2C`, the MIC was found to be 0.5 µg/mL (≈ 0.37 µM) in [1]; 0.25 µg/mL (≈ 0.185 µM) in [2]; 0.5 µg/mL (≈ 0.37 µM) in assay [3]; 2 µg/mL (≈ 1.48 µM) in assay [4]; 0.03 µg/mL (≈ 0.0222 µM) in assay [5]. Besides, in [6], the inhibition at 2 µM was found to be 67%.

As to `CNC(=O)C[C@@H]1NC(=O)c2csc(n2)-c2ccc(-c3nc(N(CCCC(=O)O)C(=O)CCCC(=O)O)cs3)nc2-c2csc(n2)-c2csc(n2)[C@H]([C@@H](O)c2ccccc2)NC(=O)CNC(=O)c2nc(sc2COC)[C@H](C(C)C)NC(=O)c2nc1sc2C`, the MIC is over 32 µg/mL in assay [1]; over 32 µg/mL in assay [2]; over 32 µg/mL in assay [3]; over 32 µg/mL in assay [4]; over 4 µg/mL in assay [5]. Moreover, testing at 2 µM in assay [6] gave an inhibition of 30%.

The record behind these values is ChEMBL document CHEMBL2062386, “Discovery of LFF571: an investigational agent for Clostridium difficile infection” (J Med Chem, 2012).
